Counter-ions that a name gives are not always drawn. Blank lines part the entries; values can stand above or below the molecule they belong to. Residues, ends and D or L forms follow the SMILES beside them. *: point of attachment. Cbz = O=C(OCc1ccccc1)*
Experiments:
[1] = cited from earlier work; for ability to penetrate the blood-brain barrier: positive controls of PAMPA
proteasome activity = test: Proteasome activity in mouse tissue lysates after intraperitoneal injection; settings: in vivo
[2] = molecular target: proteasome (chymotrypsin-like) activity (Mus musculus, UniProt O55234); test: Proteasome peptidase activity in mouse brain lysates with inhibitor; assay type: biochemical; settings: brains of 3-month-old mice, replicate samples incubated with inhibitor
In short: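 Mouse brain tissue lysed mechanically in reaction buffer, with buffer volume scaled to tissue weight; the supernatant was assayed. ATP-stimulated activity used 50 mM tris-HCl pH 7.8 with 1 mM MgCl2, 0.5 mM ATP and 1 mM DTT. ATP-independent activity used 50 mM tris-HCl pH 8.0 with 1 mM MgCl2 and 1 mM DTT. Proteasome inhibitor (1 μM) was added 5 min before starting with 50 μM Suc-LLVY-AMC.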

Molecule: NCCc1ccc(O)c(O)c1 [Dopamine, Dopamine hydrobromide]
ability to cross the blood-brain barrier ([1]; negative control of PAMPA): unable to efficiently cross the blood-brain barrier

Molecule: Tat^47–57: HIV-1 Tat-derived peptide, synthesized in-house, positive control of PAMPA
ability to penetrate the blood-brain barrier [1]: known for their ability to penetrate the blood-brain barrier

Molecule: CC(C)C[C@@H](C=O)NC(=O)[C@H](CC(C)C)NC(=O)[C@H](CC(C)C)NC(=O)OCc1ccccc1 [MG132, N-carbobenzyloxy-L-leucyl-L-leucyl-L-leucinal] (Cbz-Leu-Leu-Leu-aldehyde)
effect of inhibitor on the TAT1-8,9TOD-induced increase of proteasome activity (proteasome activity): could be blocked

effect of inhibitor on increased proteasome activity of NSE-PSMB5 mouse brains [2]: blocked
Molecule: CC(C)C[C@H](NC(=O)[C@H](Cc1ccccc1)NC(=O)c1cnccn1)B(O)O [bortezomib]

Molecule: CC(C)NCC(O)COc1cccc2ccccc12 (stereo not drawn) [propranolol, Propranolol hydrochloride]
ability to penetrate the blood-brain barrier [1]: known for their ability to penetrate the blood-brain barrier

Molecule: dermorphin
ability to penetrate the blood-brain barrier [1]: known for their ability to penetrate the blood-brain barrier

Reference: publication PMC9177073 (Science Advances, 2022)
